Experimental data pooled from the literature.
Protocols differ between the studies behind these lines.
CNR2: Cannabinoid receptor 2 (CNR2, Homo sapiens, UniProt P34972)
CHRNA7: Neuronal acetylcholine receptor subunit alpha-7 (CHRNA7, Homo sapiens, UniProt P36544)
Ntsr1: Neurotensin receptor type 1 (Ntsr1, Rattus norvegicus, UniProt P20789)
HRH3: Histamine H3 receptor (HRH3, Homo sapiens, UniProt Q9Y5N1)

| SMILES | target | assay | conditions | endpoint | value |
| --- | --- | --- | --- | --- | --- |
| CCC(CC)(NC(=O)c1ccc(C2CC2)c(Cc2ccc(F)cc2)n1)C(=O)NCCOCCOCCNC(=O)c1ccc2c(c1)C(=O)OC21c2ccc(N)c(S(=O)(=O)O)c2Oc2c1ccc(N)c2S(=O)(=O)O | CNR2 | ligand displacement, radioligand | cell membranes | Ki | 141 nM |
| COc1ccc2[nH]c3c(c2c1)CCN(C)CC3 | CHRNA7 | ion current, antagonist, two-electrode voltage clamp | oocytes | IC50 | 11200 nM |
| CCCCCc1cc(O)c2c(c1)OC(C)(CCC=C(C)C)C=C2 (stereo not drawn) | CNR2 | ligand displacement, radioligand | cell membranes | Ki | 1740 nM |
| CC(C)C[C@H](NC(=O)[C@@H](N)C(C)(C)C)C(=O)N[C@@H](CCCNC(=N)N)C(=O)N[C@@H](CCCCN)C(=O)N1CCC[C@H]1C(=O)N[C@@H](Cc1ccc(O)cc1)C(=O)O | Ntsr1 | ligand displacement, flow cytometry | – | Ki | > 100000 nM |
| CNC(=O)c1ccc(-c2cnn3ccc(C(=O)N(C)c4ccc(Cl)c(C(=O)OC)c4)cc23)cc1 | HRH3 | cell-free assay | – | IC50 | > 30000 nM |
| C=C1CC[C@H]2O[C@]2(C)CC[C@@H]2[C@@H]1CC2(C)C | CNR2 | ligand displacement, radioligand | cell membranes | Ki | > 10000 nM |
| CCC(CC)(NC(=O)c1ccc(N2CC(OC)C2)c(OC[C@H]2C[C@@H]2CO)n1)C(=O)NCCOCCOCCNC(=O)c1ccc2c(c1)C1(OC2=O)c2ccc(N(C)C)cc2[Si](C)(C)c2cc(N(C)C)ccc21 | CNR2 | ligand displacement, radioligand | cell membranes | Ki | 1620 nM |
| CC(C)C[C@@H]1NC(=O)[C@H](C(C)(C)C)NC(=O)[C@H](Cc2ccc(O)cc2)NC(=O)[C@@H]2CCCN2C(=O)[C@H](CCCCN)NC(=O)[C@H](CCCNC(=N)N)NC1=O | Ntsr1 | ligand displacement | – | Ki | > 100000 nM |
| COC(=O)c1cc(N(C)C(=O)c2ccn3ncc(-c4ccc(C(=O)O)cc4)c3c2)ccc1Cl | HRH3 | cell-free assay | – | IC50 | > 30000 nM |
| COc1ccc2c3c([nH]c2c1)CCN(C)CC3 | CHRNA7 | ion current, antagonist, two-electrode voltage clamp | oocytes | IC50 | 10300 nM |
| CC(C)(C)OC(=O)N1CCN(C(=O)n2cc(-c3ccc(OC(F)(F)F)cc3)nn2)C(Cc2ccccc2)C1 (stereo not drawn) | Monoacylglycerol lipase ABHD6 (Abhd6, Mus musculus, UniProt Q8R2Y0) | enzyme activity, inhibitor | – | IC50 | 8.1 nM |
| CC[C@H](C)[C@H](NC(C)=O)C(=O)N[C@@H](CCC(=O)O)C(=O)N[C@H](C(=O)N[C@H](C=O)CC(=O)O)[C@@H](C)O | Caspase-2 (Homo sapiens, UniProt P42575) | enzyme activity, inhibitor | – | IC50 | 73.3 nM |
